# Assay results from different studies.
# Protocols differ between the studies behind these lines.
# Target: Mitogen-activated protein kinase kinase kinase 4 (MAP3K4, Homo sapiens, UniProt Q9Y6R4)
Structure (SMILES),assay,conditions,remaining binding [%]
c1cnn2ncc(-c3ccnc(N4CCC45COC5)n3)c2c1,binding,1 µM,97
O=C(NCCCN1CCOCC1)c1ccc(Nc2nccc(-c3cc4ccccc4s3)n2)cc1,"binding, competition with immobilised ligand",1 µM,68
CC(C)(C)c1ccc(-c2nc(CBr)nn2-c2cccc(O)c2)cc1,"cell-free assay, competition with immobilised ligand",10 µM,91
N[C@H]1CCN(c2nccc(-c3cnn4ncccc34)n2)C1,binding,1 µM,100
O=C(c1ccc(Nc2ncc(Cl)c(-c3ccc(Cl)s3)n2)cc1)N1CCC(N2CCCC2)CC1,"binding, competition with immobilised ligand",1 µM,61
COc1cnc(Nc2cccc(S(N)(=O)=O)c2)nc1N1CCN(c2ccccc2)C(=O)C1,"binding, competition with immobilised ligand",1 µM,100
O=C(c1ccc(Nc2ncc(Cl)c(-c3cc4ccccc4s3)n2)cc1)N1CCC(N2CCCC2)CC1,"binding, competition with immobilised ligand",1 µM,33
C[C@@]1(Cc2ccc(C#N)cc2)C(=O)N(c2cc(Cl)cc(Cl)c2)c2ncc(C(=O)NC3(c4nc(C5CCC5)no4)CC3)n21,"cell-free assay, competition with immobilised ligand",1 µM,100
Nc1ncc2c(n1)-c1c([nH]c3ccc(C#CC4CC4)cc13)CCCC2,"binding, competition with immobilised ligand",1 µM,92
COc1ccc2c(O[C@@H]3C[C@H]4C(=O)N[C@]5(C(=O)O)CC5/C=C\CCCCC[C@H](NC(=O)OC5CCCC5)C(=O)N4C3)cc(-c3csc(NC(=O)C(C)C)n3)nc2c1C (stereo partly drawn),"cell-free assay, competition with immobilised ligand",1 µM,74
O=C(Nc1c[nH]nc1C(=O)NC1CCNCC1)c1cc(F)cc(F)c1,"binding, competition with immobilised ligand",1 µM,100
CN(C)C(=O)Cn1cc(-c2nc([C@@](C)(c3ccc(-c4cnc(N)nc4)cc3)C3CC3)no2)cn1,"cell-free assay, competition with immobilised ligand",1 µM,91
C[C@@H]1CN(c2ccc3ncc(-c4ccc5[nH]nc(C6CC6)c5c4)n3n2)C[C@H](C)O1,"binding, competition with immobilised ligand",0.5 µM,100
CN(C)c1nccc(-c2cnc3ncccn23)n1,binding,1 µM,100
C=CC(=O)N1CCC(C(=O)NCC(=O)N2CCN(c3nc(-c4cnc(N)nc4C(F)F)nc(N4CCOCC4)n3)CC2)CC1,"binding, competition with immobilised ligand",1 µM,100
Cc1cnn2ncc(-c3ccnc(N(C)C)n3)c2c1,binding,1 µM,86
O=C(O)[C@H]1[C@H](Cn2nnc3ccccc3c2=O)CC[C@@H]1C(=O)c1ccc(OCCC2CCOCC2)cc1,"cell-free assay, competition with immobilised ligand",1 µM,100
COc1ncc2cc3ccccc3nc2c1C#N,"cell-free assay, competition with immobilised ligand",5 µM,91
C[C@@H]1CN(c2cc(-c3n[nH]c4ccc(OC5(C)CC5)cc34)ncn2)C[C@H](C)O1,"cell-free assay, competition with immobilised ligand",0.1 µM,100
CN(C)c1ncc(F)c(-c2cnn3ncccc23)n1,binding,1 µM,100
CC1=C(C#N)C(c2ccc3c(c2)c(NC(=O)c2ccccc2C)nn3C)C(C#N)=C(C)N1,"cell-free assay, competition with immobilised ligand",1 µM,84
CNC(=O)[C@@H]1CC[C@@H](n2c(-c3ccc4cnccc4c3)nc3ccc(C(=O)NCc4cccc(C(N)=O)c4)cc32)C1,"binding, competition with immobilised ligand",1 µM,100
Cc1c[nH]c2nccc(Oc3c(F)cc(Nc4cc(Cl)nc(N)n4)cc3F)c12,"cell-free assay, competition with immobilised ligand",0.1 µM,100
CN(C)c1nccc(-c2cnn3ncccc23)n1,binding,1 µM,100
